Results on eight molecules are retold here after ChEMBL document CHEMBL1138520, “Molecular and conformational determinants of pituitary adenylate cyclase-activating polypeptide (PACAP) for activation of the PAC1 receptor” (J Med Chem, 2009).

Structures are written as SMILES. Where a SMILES comes first, the peptide text is derived from it. [ ]: non-standard residue; d: D form. ξ: configuration not given here. ξTic = O=C(O)C1Cc2ccccc2CN1; Aib = CC(C)(N)C(=O)O

Experiment [1] has as its target T1, Pituitary adenylate cyclase-activating polypeptide type I receptor (Homo sapiens, UniProt P41586). The experiment can be described thus: Displacement of [125I]Ac-PACAP27 from human recombinant PAC1 receptor expressed in CHO cells by gamma- counter. Format: cell-based. In general terms: Displacement assays read how much labelled ligand stays bound in the presence of the test substance.
Target sequence in this assay (P41586 whole entry): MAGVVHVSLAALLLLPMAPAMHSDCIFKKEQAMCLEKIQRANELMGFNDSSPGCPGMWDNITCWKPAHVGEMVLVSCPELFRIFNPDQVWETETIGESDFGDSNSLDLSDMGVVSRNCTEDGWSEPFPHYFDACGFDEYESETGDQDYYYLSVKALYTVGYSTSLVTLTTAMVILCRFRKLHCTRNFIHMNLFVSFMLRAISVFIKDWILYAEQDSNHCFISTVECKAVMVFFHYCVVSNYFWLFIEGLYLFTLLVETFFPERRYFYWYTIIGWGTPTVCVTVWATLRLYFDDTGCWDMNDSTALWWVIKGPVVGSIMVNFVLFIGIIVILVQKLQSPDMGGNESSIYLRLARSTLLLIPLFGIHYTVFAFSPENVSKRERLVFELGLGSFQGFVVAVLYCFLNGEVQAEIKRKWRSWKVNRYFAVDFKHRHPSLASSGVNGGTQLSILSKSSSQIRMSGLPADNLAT

Experiment [2] deals with T1, Pituitary adenylate cyclase-activating polypeptide type I receptor. Description: Agonist activity at human recombinant PAC1 receptor expressed in CHO cells assessed as PACAP38-induced calcium mobilization by FLIPR assay relative to PACAP38. Format: functional, cell-based. A digest of the protocol:
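CHO cells stably expressing recombinant human PAC1, plated 24 h before assay, loaded with fluo-4 AM for 60 min at 37 °C in the dark, then rinsed into HBSS for 15 min at 37 °C. Peptide was added 18 s into a 150 s read (ex 480/em 525 nm), at final concentrations of 1 × 10-12 to 1 × 10^-5 M. Response was normalised to 1 × 10^-5 M PACAP38 on each plate. EC50 and efficacy came from nonlinear regression; 4-10 independent assays in duplicate.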
On the technique in general: Calcium flux is commonly read through the fluorescence of an indicator in the cells.
Target sequence in this assay (P41586 21-468 limits assumed): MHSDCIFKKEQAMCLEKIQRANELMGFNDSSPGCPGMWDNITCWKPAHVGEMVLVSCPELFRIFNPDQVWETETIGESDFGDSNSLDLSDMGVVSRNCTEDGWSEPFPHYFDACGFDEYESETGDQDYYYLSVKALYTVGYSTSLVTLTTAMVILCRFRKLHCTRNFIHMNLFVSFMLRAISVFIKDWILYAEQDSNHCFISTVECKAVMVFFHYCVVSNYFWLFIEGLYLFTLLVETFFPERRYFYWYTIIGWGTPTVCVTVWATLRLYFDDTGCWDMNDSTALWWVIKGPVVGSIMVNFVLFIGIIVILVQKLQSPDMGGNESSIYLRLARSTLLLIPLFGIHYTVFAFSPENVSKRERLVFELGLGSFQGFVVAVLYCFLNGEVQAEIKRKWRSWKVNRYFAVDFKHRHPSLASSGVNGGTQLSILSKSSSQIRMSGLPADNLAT

For experiment [3] the target is unchanged. The experiment can be described thus: Agonist activity at human recombinant PAC1 receptor expressed in CHO cells assessed as PACAP38-induced calcium mobilization by FLIPR assay. Type of experiment: functional, cell-based. A digest of the protocol: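 CHO cells stably expressing recombinant human PAC1, plated 24 h before assay, loaded with fluo-4 AM for 60 min at 37 °C in the dark, then rinsed into HBSS for 15 min at 37 °C. EC50 and efficacy came from nonlinear regression; 4-10 independent assays in duplicate.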
Target sequence in this assay (P41586 whole entry): as the sequence (P41586 whole entry) above

As usually defined, the IC50 is the concentration that inhibits the measured activity by half. Broadly, the Emax is the size of the effect at its maximum, as opposed to the concentration needed. By EC50 is commonly meant the concentration needed to bring the measured effect to its halfway point. Turning to `CC[C@H](C)[C@H](NC(=O)CNC(=O)[C@H](C)NC(=O)[C@H](CO)NC(=O)[C@@H](N)Cc1cnc[nH]1)C(=O)N[C@@H](Cc1ccccc1)C(=O)N[C@H](C(=O)N[C@@H](CC(=O)O)C(=O)N[C@@H](CO)C(=O)N[C@@H](Cc1ccc(O)cc1)C(=O)N[C@@H](CO)C(=O)N[C@@H](CCCNC(=N)N)C(=O)N[C@@H](Cc1ccc(O)cc1)C(=O)N[C@@H](CCCNC(=N)N)C(=O)N[C@@H](CCCCN)C(=O)N[C@@H](CCC(N)=O)C(=O)N[C@@H](CCSC)C(=O)N[C@@H](C)C(=O)N[C@H](C(=O)N[C@@H](CCCCN)C(=O)N[C@@H](CCCCN)C(=O)N[C@@H](Cc1ccc(O)cc1)C(=O)N[C@@H](CC(C)C)C(=O)N[C@@H](C)C(=O)N[C@@H](C)C(=O)N[C@H](C(=O)N[C@@H](CC(C)C)C(=O)NCC(=O)N[C@@H](CCCCN)C(=O)N[C@@H](CCCNC(=N)N)C(=O)N[C@@H](Cc1ccc(O)cc1)C(=O)N[C@@H](CCCCN)C(=O)N[C@@H](CCC(N)=O)C(=O)N[C@@H](CCCNC(=N)N)C(=O)N[C@H](C(=O)N[C@@H](CCCCN)C(=O)N[C@@H](CC(N)=O)C(=O)N[C@@H](CCCCN)C(N)=O)C(C)C)C(C)C)C(C)C)[C@@H](C)O` (H-HSAGIFTDSYSRYRKQMAVKKYLAAVLGKRYKQRVKNK-NH2), the IC50 in experiment [1] came to 97.2 nM. The Emax in experiment [2] worked out at 64.1%. The EC50 in experiment [3] came out at 10000 nM.
Take `CC[C@H](C)[C@H](NC(=O)[C@H](C)NC(=O)[C@H](CC(=O)O)NC(=O)[C@H](CO)NC(=O)[C@@H](N)Cc1cnc[nH]1)C(=O)N[C@@H](Cc1ccccc1)C(=O)N[C@H](C(=O)N[C@@H](CC(=O)O)C(=O)N[C@@H](CO)C(=O)N[C@@H](Cc1ccc(O)cc1)C(=O)N[C@@H](CO)C(=O)N[C@@H](CCCNC(=N)N)C(=O)N[C@@H](Cc1ccc(O)cc1)C(=O)N[C@@H](CCCNC(=N)N)C(=O)N[C@@H](CCCCN)C(=O)N[C@@H](CCC(N)=O)C(=O)N[C@@H](CCSC)C(=O)N[C@@H](C)C(=O)N[C@H](C(=O)N[C@@H](CCCCN)C(=O)N[C@@H](CCCCN)C(=O)N[C@@H](Cc1ccc(O)cc1)C(=O)N[C@@H](CC(C)C)C(=O)N[C@@H](C)C(=O)N[C@@H](C)C(=O)N[C@H](C(=O)N[C@@H](CC(C)C)C(N)=O)C(C)C)C(C)C)[C@@H](C)O`: in experiment [1], the IC50 stood at 9.1 nM. Moreover, the Emax in experiment [2] amounted to 105%. Moreover, the EC50 in experiment [3] stood at 20.8 nM.
For `CC[C@H](C)[C@H](NC(=O)CNC(=O)[C@H](CC(=O)O)NC(=O)C(C)(C)NC(=O)[C@@H](N)Cc1cnc[nH]1)C(=O)N[C@@H](Cc1ccccc1)C(=O)N[C@H](C(=O)N[C@@H](CC(=O)O)C(=O)N[C@@H](CO)C(=O)N[C@@H](Cc1ccc(O)cc1)C(=O)N[C@@H](CO)C(=O)N[C@@H](CCCNC(=N)N)C(=O)N[C@@H](Cc1ccc(O)cc1)C(=O)N[C@@H](CCCNC(=N)N)C(=O)N[C@@H](CCCCN)C(=O)N[C@@H](CCC(N)=O)C(=O)N[C@@H](CCSC)C(=O)N[C@@H](C)C(=O)N[C@H](C(=O)N[C@@H](CCCCN)C(=O)N[C@@H](CCCCN)C(=O)N[C@@H](Cc1ccc(O)cc1)C(=O)N[C@@H](CC(C)C)C(=O)N[C@@H](C)C(=O)N[C@@H](C)C(=O)N[C@H](C(=O)N[C@@H](CC(C)C)C(=O)NCC(=O)N[C@@H](CCCCN)C(=O)N[C@@H](CCCNC(=N)N)C(=O)N[C@@H](Cc1ccc(O)cc1)C(=O)N[C@@H](CCCCN)C(=O)N[C@@H](CCC(N)=O)C(=O)N[C@@H](CCCNC(=N)N)C(=O)N[C@H](C(=O)N[C@@H](CCCCN)C(=O)N[C@@H](CC(N)=O)C(=O)N[C@@H](CCCCN)C(N)=O)C(C)C)C(C)C)C(C)C)[C@@H](C)O` (H-H[Aib]DGIFTDSYSRYRKQMAVKKYLAAVLGKRYKQRVKNK-NH2), the IC50 in experiment [1] turned out to be 7.2 nM. Also, in experiment [2], the Emax stood at 94.8%. The EC50 in experiment [3] was found to be 4.3 nM.
In the same order, the values of `CC[C@H](C)[C@H](NC(=O)CNC(=O)[C@H](CCC(=O)O)NC(=O)[C@H](CO)NC(=O)[C@@H](N)Cc1cnc[nH]1)C(=O)N[C@@H](Cc1ccccc1)C(=O)N[C@H](C(=O)N[C@@H](CC(=O)O)C(=O)N[C@@H](CO)C(=O)N[C@@H](Cc1ccc(O)cc1)C(=O)N[C@@H](CO)C(=O)N[C@@H](CCCNC(=N)N)C(=O)N[C@@H](Cc1ccc(O)cc1)C(=O)N[C@@H](CCCNC(=N)N)C(=O)N[C@@H](CCCCN)C(=O)N[C@@H](CCC(N)=O)C(=O)N[C@@H](CCSC)C(=O)N[C@@H](C)C(=O)N[C@H](C(=O)N[C@@H](CCCCN)C(=O)N[C@@H](CCCCN)C(=O)N[C@@H](Cc1ccc(O)cc1)C(=O)N[C@@H](CC(C)C)C(=O)N[C@@H](C)C(=O)N[C@@H](C)C(=O)N[C@H](C(=O)N[C@@H](CC(C)C)C(=O)NCC(=O)N[C@@H](CCCCN)C(=O)N[C@@H](CCCNC(=N)N)C(=O)N[C@@H](Cc1ccc(O)cc1)C(=O)N[C@@H](CCCCN)C(=O)N[C@@H](CCC(N)=O)C(=O)N[C@@H](CCCNC(=N)N)C(=O)N[C@H](C(=O)N[C@@H](CCCCN)C(=O)N[C@@H](CC(N)=O)C(=O)N[C@@H](CCCCN)C(N)=O)C(C)C)C(C)C)C(C)C)[C@@H](C)O` (H-HSEGIFTDSYSRYRKQMAVKKYLAAVLGKRYKQRVKNK-NH2) are 7 nM, 87.6% and 1.5 nM.
`CC[C@H](C)[C@H](NC(=O)CNC(=O)[C@H](CC(=O)O)NC(=O)[C@H](CO)NC(=O)[C@@H](N)Cc1cnc[nH]1)C(=O)N1Cc2ccccc2CC1C(=O)N[C@H](C(=O)N[C@@H](CC(=O)O)C(=O)N[C@@H](CO)C(=O)N[C@@H](Cc1ccc(O)cc1)C(=O)N[C@@H](CO)C(=O)N[C@@H](CCCNC(=N)N)C(=O)N[C@@H](Cc1ccc(O)cc1)C(=O)N[C@@H](CCCNC(=N)N)C(=O)N[C@@H](CCCCN)C(=O)N[C@@H](CCC(N)=O)C(=O)N[C@@H](CCSC)C(=O)N[C@@H](C)C(=O)N[C@H](C(=O)N[C@@H](CCCCN)C(=O)N[C@@H](CCCCN)C(=O)N[C@@H](Cc1ccc(O)cc1)C(=O)N[C@@H](CC(C)C)C(=O)N[C@@H](C)C(=O)N[C@@H](C)C(=O)N[C@H](C(=O)N[C@@H](CC(C)C)C(=O)NCC(=O)N[C@@H](CCCCN)C(=O)N[C@@H](CCCNC(=N)N)C(=O)N[C@@H](Cc1ccc(O)cc1)C(=O)N[C@@H](CCCCN)C(=O)N[C@@H](CCC(N)=O)C(=O)N[C@@H](CCCNC(=N)N)C(=O)N[C@H](C(=O)N[C@@H](CCCCN)C(=O)N[C@@H](CC(N)=O)C(=O)N[C@@H](CCCCN)C(N)=O)C(C)C)C(C)C)C(C)C)[C@@H](C)O` (some centres undefined) (H-HSDGI[ξTic]TDSYSRYRKQMAVKKYLAAVLGKRYKQRVKNK-NH2): the IC50 in experiment [1] came out at 1420 nM. In experiment [2], the Emax was determined as 69.6%. For the same molecule, the EC50 in experiment [3] was 4010 nM.
In the same order, the values of `CC[C@H](C)[C@H](NC(=O)CNC(=O)[C@H](CC(=O)O)NC(=O)[C@H](CO)N(C)C(=O)[C@@H](N)Cc1cnc[nH]1)C(=O)N[C@@H](Cc1ccccc1)C(=O)N[C@H](C(=O)N[C@@H](CC(=O)O)C(=O)N[C@@H](CO)C(=O)N[C@@H](Cc1ccc(O)cc1)C(=O)N[C@@H](CO)C(=O)N[C@@H](CCCNC(=N)N)C(=O)N[C@@H](Cc1ccc(O)cc1)C(=O)N[C@@H](CCCNC(=N)N)C(=O)N[C@@H](CCCCN)C(=O)N[C@@H](CCC(N)=O)C(=O)N[C@@H](CCSC)C(=O)N[C@@H](C)C(=O)N[C@H](C(=O)N[C@@H](CCCCN)C(=O)N[C@@H](CCCCN)C(=O)N[C@@H](Cc1ccc(O)cc1)C(=O)N[C@@H](CC(C)C)C(=O)N[C@@H](C)C(=O)N[C@@H](C)C(=O)N[C@H](C(=O)N[C@@H](CC(C)C)C(=O)NCC(=O)N[C@@H](CCCCN)C(=O)N[C@@H](CCCNC(=N)N)C(=O)N[C@@H](Cc1ccc(O)cc1)C(=O)N[C@@H](CCCCN)C(=O)N[C@@H](CCC(N)=O)C(=O)N[C@@H](CCCNC(=N)N)C(=O)N[C@H](C(=O)N[C@@H](CCCCN)C(=O)N[C@@H](CC(N)=O)C(=O)N[C@@H](CCCCN)C(N)=O)C(C)C)C(C)C)C(C)C)[C@@H](C)O` are 9.1 nM, 87.7% and 110 nM.
On to `CC[C@H](C)[C@H](NC(=O)CNC(=O)[C@H](CC(=O)O)NC(=O)[C@H](C)NC(=O)[C@@H](N)Cc1cnc[nH]1)C(=O)N[C@@H](Cc1ccccc1)C(=O)N[C@H](C(=O)N[C@@H](CC(=O)O)C(=O)N[C@@H](CO)C(=O)N[C@@H](Cc1ccc(O)cc1)C(=O)N[C@@H](CO)C(=O)N[C@@H](CCCNC(=N)N)C(=O)N[C@@H](Cc1ccc(O)cc1)C(=O)N[C@@H](CCCNC(=N)N)C(=O)N[C@@H](CCCCN)C(=O)N[C@@H](CCC(N)=O)C(=O)N[C@@H](CCSC)C(=O)N[C@@H](C)C(=O)N[C@H](C(=O)N[C@@H](CCCCN)C(=O)N[C@@H](CCCCN)C(=O)N[C@@H](Cc1ccc(O)cc1)C(=O)N[C@@H](CC(C)C)C(=O)N[C@@H](C)C(=O)N[C@@H](C)C(=O)N[C@H](C(=O)N[C@@H](CC(C)C)C(N)=O)C(C)C)C(C)C)[C@@H](C)O`, for which the IC50 in experiment [1] was 5.1 nM. Also, in experiment [2], the Emax is 98.1%. Further, in experiment [3], the EC50 stood at 6.8 nM.
As to `CC[C@H](C)[C@H](NC(=O)CNC(=O)[C@H](CC(=O)O)NC(=O)[C@H](CO)NC(=O)[C@@H](N)Cc1cnc[nH]1)C(=O)N1c2ccccc2CC1C(=O)N[C@H](C(=O)N[C@@H](CC(=O)O)C(=O)N[C@@H](CO)C(=O)N[C@@H](Cc1ccc(O)cc1)C(=O)N[C@@H](CO)C(=O)N[C@@H](CCCNC(=N)N)C(=O)N[C@@H](Cc1ccc(O)cc1)C(=O)N[C@@H](CCCNC(=N)N)C(=O)N[C@@H](CCCCN)C(=O)N[C@@H](CCC(N)=O)C(=O)N[C@@H](CCSC)C(=O)N[C@@H](C)C(=O)N[C@H](C(=O)N[C@@H](CCCCN)C(=O)N[C@@H](CCCCN)C(=O)N[C@@H](Cc1ccc(O)cc1)C(=O)N[C@@H](CC(C)C)C(=O)N[C@@H](C)C(=O)N[C@@H](C)C(=O)N[C@H](C(=O)N[C@@H](CC(C)C)C(N)=O)C(C)C)C(C)C)[C@@H](C)O` (some centres undefined), the IC50 in experiment [1] stood at 1940 nM. For the same molecule, the Emax in experiment [2] stood at 72%. In addition, the EC50 in experiment [3] was 35 nM.
